Experimental data taken from ChEMBL document CHEMBL2390866, “Novel pyrimidoazepine analogs as serotonin 5-HT(2A) and 5-HT(2C) receptor ligands for the treatment of obesity” (Eur J Med Chem, 2013).
pIC50: −log10 of the molar value. The source made the active and inactive calls. No cut-off for these calls is given here.

Key:
[1] = system: Mus musculus; experiment: Antiobesity activity in B6.V/J ob/ob mouse assessed as inhibition of body weight gain at 12.5 mg/kg, ip measured after 12 hrs relative to vehicle-treated control; assay type: functional; conditions: route intraperitoneal
[2] = system: Mus musculus; experiment: Antiobesity activity in B6.V/J ob/ob mouse assessed as inhibition of food intake at 12.5 mg/kg, ip measured up to 12 hrs relative to vehicle-treated control; assay type: functional; conditions: route intraperitoneal
In short: (§1)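 Male mice were acclimated 1 week at 23 ± 3 °C and 50 ± 20% humidity, then fasted 24 h. They were dosed once intraperitoneally with vehicle or compound: 50 mg/kg in C57BL/6, or 12.5, 25 or 50 mg/kg in B6.V-Lep^ob/J. Food intake was measured at 2, 6 and 12 h versus vehicle control.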

[3] = target: T1, 5-hydroxytryptamine receptor 1A (Homo sapiens, UniProt P08908); experiment: Displacement from [3H]8-OH-DPAT from human recombinant 5HT-1A receptor expressed in HEK293 cells after 120 mins; assay type: cell-based
T1 sequence (P08908 whole entry): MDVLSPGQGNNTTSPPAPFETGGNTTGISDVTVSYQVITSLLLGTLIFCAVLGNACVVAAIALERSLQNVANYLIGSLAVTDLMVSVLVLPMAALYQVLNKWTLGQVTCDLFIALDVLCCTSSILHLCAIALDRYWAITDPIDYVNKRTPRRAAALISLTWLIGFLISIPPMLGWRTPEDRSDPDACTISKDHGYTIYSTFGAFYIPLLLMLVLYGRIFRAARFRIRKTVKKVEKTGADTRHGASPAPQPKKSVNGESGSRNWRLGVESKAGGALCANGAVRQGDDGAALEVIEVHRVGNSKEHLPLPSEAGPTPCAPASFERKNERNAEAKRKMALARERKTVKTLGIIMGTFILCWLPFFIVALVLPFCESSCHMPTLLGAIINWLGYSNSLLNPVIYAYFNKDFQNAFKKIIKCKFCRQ
In short: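 Membranes from HEK293-EBNA cells stably expressing recombinant human 5-HT1A. Incubated with 2 nM [3H]8-OH-DPAT and test compound at a range of concentrations in 50 mM Tris-HCl pH 7.4 with 5 mM MgSO4.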

[4] = Plasma concentration in Sprague-Dawley rat at 10 mg/kg, po measured at 8 hrs; assay type: ADME, organism-based; set-up: dose 10 mg/kg, route oral
In short: (§2)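 Rats fasted 12 h, then dosed orally by gavage or by bolus tail-vein injection at 2 ml/kg. Compound given as a 5 mg/ml solution in N-methyl-2-pyrrolidone/Tween 80/water (1:2:7). Samples taken at various times (n = 5) and stored at −70 °C. Plasma deproteinized with acetonitrile containing carbamazepine internal standard, then quantified by LC-MS/MS.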

[5] = system: Mus musculus; experiment: Antiobesity activity in B6.V/J ob/ob mouse assessed as change in lung weight at 25 mg/kg, po bid measured after 14 days (reference value: 0.143 +/- 0.013 g); assay type: functional
[6] = species: Homo sapiens; experiment: Selectivity ratio of IC50 for human recombinant 5HT-2B receptor to IC50 for human recombinant 5HT-2A receptor
[7] = system: Mus musculus; experiment: Antiobesity activity in B6.V/J ob/ob mouse assessed as change in thymus weight at 25 mg/kg, po bid measured after 14 days (reference value: 0.029 +/- 0.006 g); assay type: functional
[8] = AUClast in Sprague-Dawley rat at 10 mg/kg, po; assay type: ADME, organism-based; set-up: time 0 - last, dose 10 mg/kg, route oral; conditions: plasma
[9] = Plasma concentration in Sprague-Dawley rat at 10 mg/kg, iv measured at 2 hrs; assay type: ADME, organism-based; set-up: dose 10 mg/kg, route intravenous; in short: as §2
[10] = system: Mus musculus; experiment: Antiobesity activity in B6.V/J ob/ob mouse assessed as change in brain weight at 5 mg/kg, po bid measured after 14 days (reference value: 0.340 +/- 0.017 g); assay type: functional
[11] = system: Mus musculus; experiment: Antiobesity activity in B6.V/J ob/ob mouse assessed as inhibition of body weight gain at 50 mg/kg, ip measured after 12 hrs relative to vehicle-treated control; assay type: functional; conditions: route intraperitoneal
[12] = Mean residence time in Sprague-Dawley rat at 10 mg/kg, iv; assay type: ADME, organism-based; set-up: dose 10 mg/kg, route intravenous; conditions: in vivo; in short: as §2
[13] = system: Mus musculus; experiment: Antiobesity activity in B6.V/J ob/ob mouse assessed as inhibition of food intake at 12.5 mg/kg, ip measured up to 2 hrs relative to vehicle-treated control; assay type: functional; conditions: route intraperitoneal; in short: as §1
[14] = Terminal half life in Sprague-Dawley rat at 10 mg/kg, po; assay type: ADME, organism-based; set-up: dose 10 mg/kg, route oral; conditions: in vivo, read-out: beta t1/2; in short: as §2
[15] = system: Mus musculus; experiment: Antiobesity activity in B6.V/J ob/ob mouse assessed as change in gonadal adipose tissue weight at 50 mg/kg, po bid measured after 14 days (reference value: 3.599 +/- 0.155 g); assay type: functional
[16] = system: Mus musculus; experiment: Antiobesity activity in C57BL/6 mouse assessed as inhibition of food intake at 50 mg/kg, ip measured after 2 to 12 hrs relative to vehicle-treated control; assay type: functional; conditions: C57BL/6, ip, route intraperitoneal; in short: as §1
[17] = Ratio of drug level from brain to plasma in Sprague-Dawley rat at 10 mg/kg, po measured at 2 hrs; assay type: ADME, organism-based; set-up: dose 10 mg/kg, route oral; conditions: read-out: BPR; in short: as §2
[18] = system: Mus musculus; experiment: Toxicity in B6.V/J ob/ob mouse assessed as mortality at 50 mg/kg, po bid measured after 14 days; assay type: organism-based; set-up: dose 50 mg/kg, route oral; conditions: in vivo, 336 h
[19] = Drug uptake in Sprague-Dawley rat brain at 10 mg/kg, po measured at 2 hrs; assay type: ADME, organism-based; set-up: dose 10 mg/kg, route oral; conditions: read-out: Drug uptake; in short: as §2
[20] = Cmax in Sprague-Dawley rat at 10 mg/kg, po; assay type: ADME, organism-based; set-up: dose 10 mg/kg, route oral; conditions: in vivo; in short: as §2
[21] = system: Mus musculus; experiment: Antiobesity activity in B6.V/J ob/ob mouse assessed as inhibition of food intake at 25 mg/kg, po bid measured after 14 days relative to vehicle-treated control; assay type: functional; conditions: 336 h
[22] = AUC (0 to infinity) in Sprague-Dawley rat at 10 mg/kg, po; assay type: ADME, organism-based; set-up: time infinity, dose 10 mg/kg, route oral; conditions: plasma
[23] = species: Homo sapiens; experiment: Selectivity ratio of IC50 for human recombinant 5HT-2B receptor to IC50 for human recombinant 5HT-2C receptor
[24] = system: Mus musculus; experiment: Antiobesity activity in B6.V/J ob/ob mouse assessed as reduction of body weight gain at 50 mg/kg, po qd measured after 14 days; assay type: functional, organism-based; set-up: dose 50 mg/kg
In short: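 Male ob/ob mice (B6.V-Lep^ob/J) received oral doses once daily for 14 days, with vehicle control. Food intake and body weight gain were followed.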

[25] = system: Mus musculus; experiment: Antiobesity activity in B6.V/J ob/ob mouse assessed as change in liver weight at 25 mg/kg, po bid measured after 14 days (reference value: 3.396 +/- 0.162 g); assay type: functional
[26] = system: Mus musculus; experiment: Antiobesity activity in B6.V/J ob/ob mouse assessed as change in brain weight at 50 mg/kg, po bid measured after 14 days (reference value: 0.340 +/- 0.017 g); assay type: functional
[27] = target: D(2) dopamine receptor (Homo sapiens, UniProt P14416); experiment: Displacement of [3H]-methylspiperone from dopamine D2L receptor (unknown origin) after 60 mins
In short: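 Receptor membranes incubated at 27 °C, 60 min for D2L and 30 min for D3, with [3H]methylspiperone (0.2 nM for D2L, 0.25 nM for D3) and test compound at a range of concentrations. Buffer was 50 mM Tris-HCl pH 7.4, 10 mM MgCl2, 1 mM EDTA, 120 mM NaCl. Nonspecific binding defined with haloperidol (D2) or GR103691 (D3). IC50 obtained by nonlinear regression.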

[28] = Drug excretion in Sprague-Dawley rat at 10 mg/kg, po; assay type: ADME, organism-based; set-up: dose 10 mg/kg, route oral; conditions: in vivo, read-out: Ae; in short: as §2

Chain of D(2) dopamine receptor (P14416 whole entry): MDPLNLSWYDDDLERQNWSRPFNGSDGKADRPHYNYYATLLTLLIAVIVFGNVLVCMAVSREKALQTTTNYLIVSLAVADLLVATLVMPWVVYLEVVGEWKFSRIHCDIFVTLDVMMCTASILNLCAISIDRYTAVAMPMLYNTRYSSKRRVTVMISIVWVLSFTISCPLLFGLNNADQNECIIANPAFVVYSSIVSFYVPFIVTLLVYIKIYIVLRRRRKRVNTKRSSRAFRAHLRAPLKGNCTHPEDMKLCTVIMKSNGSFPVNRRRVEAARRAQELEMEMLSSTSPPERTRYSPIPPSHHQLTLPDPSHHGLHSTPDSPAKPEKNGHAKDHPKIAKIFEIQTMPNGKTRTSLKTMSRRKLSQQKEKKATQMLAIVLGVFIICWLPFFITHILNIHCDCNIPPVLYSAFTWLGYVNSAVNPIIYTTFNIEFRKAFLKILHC

Cl.Clc1cccc(Nc2nc(Cc3ccccc3)nc3c2CCNCC3)c1
inhibition in vivo at 12.5 mg/kg [1]: 24.9%
inhibition in vivo at 12.5 mg/kg [2]: 47.8%
pIC50 [3]: 5.98
concentration at 8 h [4]: 30 ng/mL
Activity [5]: 0.154 g
Ratio IC50 [6]: 4.2
Activity [7]: 0.034 g
AUC(0-t) [8]: 375 ng·h/mL
concentration at 2 h [9]: 190 ng/mL
Activity [10]: 0.344 g
inhibition in vivo at 50 mg/kg [11]: 80.2%
MRT [12]: 1.88 h
inhibition in vivo at 12.5 mg/kg [13]: 98.6%
half-life [14]: 12.7 h
Activity [15]: 3.475 g
inhibition in vivo at 50 mg/kg [16]: 76.6%
Kp at 2 h [17]: 0.66
Activity [18]: Toxic
concentration at 2 h [19]: 29.2 ng/mL
Cmax [20]: 70 ng/mL
inhibition in vivo at 25 mg/kg [21]: 15.2%
AUC(0-inf) [22]: 1050 ng·h/mL
Ratio IC50 [23]: 8.1
Activity [24]: inactive
Activity [25]: 3.173 g
Activity [26]: 0.36 g
pIC50 [27]: 7.07
dose excreted [28]: 0.03%
